The values that follow come from BindingDB's records for doi:10.1021/acs.jmedchem.5b01762 (University of Illinois At Chicago, 2016).

Assay [1] deals with T1, DNA repair protein RAD51 homolog 1 (Homo sapiens, UniProt Q06609).
T1 sequence (Q06609 whole entry): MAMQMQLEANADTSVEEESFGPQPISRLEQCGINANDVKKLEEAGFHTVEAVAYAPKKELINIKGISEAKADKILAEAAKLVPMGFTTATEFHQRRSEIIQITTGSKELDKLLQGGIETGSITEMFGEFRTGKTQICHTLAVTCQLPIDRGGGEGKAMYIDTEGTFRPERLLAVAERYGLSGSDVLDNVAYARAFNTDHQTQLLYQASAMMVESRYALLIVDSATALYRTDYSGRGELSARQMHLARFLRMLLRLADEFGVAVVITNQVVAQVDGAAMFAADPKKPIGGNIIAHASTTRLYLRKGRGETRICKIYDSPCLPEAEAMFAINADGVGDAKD
Put plainly: Inhibition of Escherichia coli BL21(DE3) expressing human N-terminal 6-histidine/Avi-tagged RAD51 binding to 5'-Alexa488-oligo-dT45 ssDNA preincubated for 40 mins followed by substrate addition measured after 40 mins by fluorescence polarization based microplate method. In a few lines:
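Human RAD51 preincubated with compound in DMSO at 37 °C for 40 min, then 5'-Alexa488-oligo-dT45 added and incubated another 40 min at 37 °C. Buffer: 20 mM HEPES pH 7.5, 2 mM ATP, 10 mM MgCl2, 0.1 mM TCEP. IC50 from least-squares dose–response fits with standard error.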
Background: In fluorescence polarisation assays a small probe gives low polarisation when free and higher when bound to something large.

The target of assay [2] is T1, DNA repair protein RAD51 homolog 1. Put plainly: Inhibition of human N-terminal 6-histidine/Avi-tagged recombinant RAD51 expressed in Escherichia coli BL21(DE3) assessed as D-loop formation using 5'-32P-labeled 90-mer ssDNA as substrate preincubated for 10 mins followed by substrate addition with subsequent incubation with substrate for 5 mins measured after 20 mins in presence of supercoiled pRS306 dsDNA by agarose gel electrophoresis.

SMILES strings stand for the structures. Bounds are passed on as bounds.

`COc1ccc2c(c1)NC(c1ccc(N(C)C)cc1)c1cccn1-2` (configuration not stated): the IC50 in assay [1] and in assay [2] was > 100 µM in each case.
